Reference: the EternaBench riboswitch data

How the values were obtained:
MS2 coat protein [1] = assay: apparent Kd, MS2 coat protein; higher = weaker binding; RNA-MaP array; tryptophan 2.4 mM where present
Method in brief: (§1)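 In 100 mM Tris-HCl pH 7.5, 80 mM KCl, 4 mM MgCl2, BSA, DTT, yeast tRNA and Tween-20, SNAP-549-labelled MS2 coat protein was titrated from 0.7 or 1.5 nM, doubling to 3 µM, over designs transcribed by stalled E. coli RNA polymerase on Illumina sequencing-chip clusters. This was done first without ligand, then with ligand held constant. After green signal was normalised to red-channel RNA signal and control-cluster median Fmax, the apparent Kd was taken as the median of filtered per-cluster binding-curve fits.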

MS2 coat protein [2] = assay: apparent Kd, MS2 coat protein; higher = weaker binding; RNA-MaP array; theophylline 2 mM where present
Method in brief: as §1

[3] = designed as: OFF switch for tryptophan, no ligand
[4] = ligand present: tryptophan, designed as: OFF switch for tryptophan
[5] = designed as: ON switch for tryptophan, no ligand
[6] = ligand present: tryptophan, designed as: ON switch for tryptophan
[7] = designed as: ON switch for theophylline, no ligand
[8] = ligand present: theophylline, designed as: ON switch for theophylline
[9] = designed as: OFF switch for theophylline, no ligand
[10] = ligand present: theophylline, designed as: OFF switch for theophylline

## AACAUGAGGAUCACCCAUGUGUCCUCGAAACGAGGACCGGUACGGCCGCCACUCGGCGUAUGUUGACGAAAAGUCAGCAUACGCA
MS2 coat protein [1]; [3]
  apparent Kd: 0.192 µM
MS2 coat protein [1]; [4]
  apparent Kd: 0.737 µM

## AAUACCGGAUCGGCCGCCACUGGUUGGCCCUGUGUACAUGAGGAUCACCCAUGUCCAUCCCAGACCAGGACCGGGAUCUUUGUGU
MS2 coat protein [1]; [5]
  apparent Kd: 0.0158 µM
MS2 coat protein [1]; [6]
  apparent Kd: 0.0104 µM

## ACCUGCGUUUGUUUCUUUCUGACGCAGGUUCGAGGACCGGUACGGCCGCCACUCGGACAUGAGGAUCACCCAUGUUUGACAUGGG
MS2 coat protein [1]; [3]
  apparent Kd: 0.0573 µM
MS2 coat protein [1]; [4]
  apparent Kd: 0.0173 µM

## AGAAUAUAGUCGGCCGCCACUCUACAUACAUGAGGAUCACCCAUGUUUACAUAGUGAAUAUACAUGAGGACCGGGACAUAGGCAU
MS2 coat protein [1]; [5]
  apparent Kd: 0.0218 µM
MS2 coat protein [1]; [6]
  apparent Kd: 0.0134 µM

## AGAGUCUAGUCGGCCGCCACUCAUGUCCAAAGGACAUGAGGAUCACCCAUGUACCAAUGGUACAUGAGGACCGGGACUGGACUCA
MS2 coat protein [1]; [5]
  apparent Kd: 0.0277 µM
MS2 coat protein [1]; [6]
  apparent Kd: 0.00833 µM

## AGAGUCUAGUCGGCCGCCACUCAUGUCCAAUGGACAUGAGGAUCACCCAUGUACCAAAGGUACAUGAGGACCGGGACUGGACUCA
MS2 coat protein [1]; [5]
  apparent Kd: 0.0477 µM
MS2 coat protein [1]; [6]
  apparent Kd: 0.00757 µM

## AGAGUCUAGUCGGCCGCCACUCAUGUCCAAUGGACAUGAGGAUCACCCAUGUACCGAAGGUACAUGAGGACCGGGACUGGACUCA
MS2 coat protein [1]; [5]
  apparent Kd: 0.153 µM
MS2 coat protein [1]; [6]
  apparent Kd: 0.0117 µM

## AGCACUGUGACGGCCGCCACUACAUAACAUGGGUGGUCAGGUUCAUUACAUGAGGAUCACCCAUGUAGGACCGGGUCUCAGUGCA
MS2 coat protein [1]; [3]
  apparent Kd: 0.0101 µM
MS2 coat protein [1]; [4]
  apparent Kd: 0.00835 µM

## AGCACUGUGACGGCCGCCACUAUAUUAGGGUGGUCAGGUUCAUAAAUACAUGAGGAUCACCCAUGUAGGACCGGGUCUCAGUGCA
MS2 coat protein [1]; [3]
  apparent Kd: 0.00948 µM
MS2 coat protein [1]; [4]
  apparent Kd: 0.00988 µM

## AGCCACUCGAACAUGGGUGACGAGUGGCAACGAGGACCGGUACGGCCGCCACUCGAAUAAACAUGAGGAUCACCCAUGUACAAAU
MS2 coat protein [1]; [5]
  apparent Kd: 0.292 µM
MS2 coat protein [1]; [6]
  apparent Kd: 0.214 µM

## AGCCACUCGAGUGAUCCUCACGAGUGGCUACGAGGACCGGUACGGCCGCCACUCGAAUUAACAUGAGGAUCACCCAUGUAAUCUC
MS2 coat protein [1]; [5]
  apparent Kd: 0.102 µM
MS2 coat protein [1]; [6]
  apparent Kd: 0.0459 µM

## CACGAAAGAUCGGCCGCCACUAUUUGAUGUGUUCUUUCACAUGAGGAUCACCCAUGUUCUUAUUUUAGGACCGGGAUUGAGCGUG
MS2 coat protein [1]; [3]
  apparent Kd: 0.0948 µM
MS2 coat protein [1]; [4]
  apparent Kd: 0.0693 µM

## CACGAAAGAUCGGCCGCCACUCAUGUUUCUUACAUGAGGAUCACCCAUGUAUUUUCUUUCUUUUAGAGGACCGGGAUUGAGCGUG
MS2 coat protein [1]; [5]
  apparent Kd: 0.155 µM
MS2 coat protein [1]; [6]
  apparent Kd: 0.0298 µM

## CCUAUGCAGUCGGCCGCCACUGAAAACAGCCUCAAAAUAAAUAUAACAUGAGGAUCACCCAUGUACAGGACCGGGACUGUAUAGG
MS2 coat protein [1]; [3]
  apparent Kd: 0.147 µM
MS2 coat protein [1]; [4]
  apparent Kd: 0.0796 µM

## CCUAUGCAGUCGGCCGCCACUGAACAUGAGGAUCACCCAUGUAAUUAAAAUUAAGGUCCUAAAAUCAGGACCGGGACUGUAUAGG
MS2 coat protein [1]; [3]
  apparent Kd: 0.0385 µM
MS2 coat protein [1]; [4]
  apparent Kd: 0.237 µM

## CCUCAAUAGACGGCCGCCACUGAAACAUGAGGAUACAUGAGGAUCACCCAUGUGGGUGUGUUACGCAGGACCGGGUCAAGACCCG
MS2 coat protein [1]; [5]
  apparent Kd: 0.207 µM
MS2 coat protein [1]; [6]
  apparent Kd: 0.336 µM

## CGAAUAUAGACGGCCGCCACUCUACAAACAUGAGGAUCACCCAUGUUCACAUAGUGGAAACACAUGAGGACCGGGUCAUAGGCUU
MS2 coat protein [1]; [5]
  apparent Kd: 0.0226 µM
MS2 coat protein [1]; [6]
  apparent Kd: 0.0171 µM

## GCACCAGGUACGGAUACCAGCUAUAGGCCCAAUGGGCGACAUGAGGAUCACCCAUGUAAUGGCCCUUGGCAGCUGUACCUGGUGC
MS2 coat protein [2]; [7]
  apparent Kd: 0.0883 µM
MS2 coat protein [2]; [8]
  apparent Kd: 0.0137 µM

## GCACCAGGUACGGAUACCAGCUGCCAGCGUUACAUGAGGAUCACCCAUGUGAUCUGAAGUAGCCCUUGGCAGCUGUACCUGGUGC
MS2 coat protein [2]; [7]
  apparent Kd: 0.0212 µM
MS2 coat protein [2]; [8]
  apparent Kd: 0.0959 µM

## GCACCAGGUACGGAUACCAGCUGCCCGAGAUACAUGAGGAUCACCCAUGUGACCUGGUUUAGCCCUUGGCAGCUGUACCUGGUGC
MS2 coat protein [2]; [7]
  apparent Kd: 0.0136 µM
MS2 coat protein [2]; [8]
  apparent Kd: 0.00999 µM

## GCACUACAUGAGGAUCACCCAUGUGCAGAUACCAGAGGUGUAUGCCUCCCUUGGCAGCUGAGUAGGUCUGGAGGGCUAUUGGUUU
MS2 coat protein [2]; [7]
  apparent Kd: 0.0176 µM
MS2 coat protein [2]; [8]
  apparent Kd: 0.0235 µM

## GGAAUAACGAUUGAUACCAGCAUGUUAACAUGAGGAUCACCCAUGUUAAGGAUAACAUAAUGCCCUUGGCAGCAACGGAAACCCG
MS2 coat protein [2]; [7]
  apparent Kd: 0.0213 µM
MS2 coat protein [2]; [8]
  apparent Kd: 0.0129 µM

## GGGCCUGUAGGCAGGCCCACAGCGGGUGAUACCAGCAAUAAAACUUGCCCUUGGCAGCACACAGCUACAUGAGGAUCACCCAUGU
MS2 coat protein [2]; [7]
  apparent Kd: 0.0412 µM
MS2 coat protein [2]; [8]
  apparent Kd: 0.0704 µM

## GGUAGCAGGACUGAUACCAGUCCAGCGAAUCAUACGACGCAACAUGAGGAUCACCCAUGUGACCCUUGGCAGCAGACUGCUACCG
MS2 coat protein [2]; [7]
  apparent Kd: 0.0247 µM
MS2 coat protein [2]; [8]
  apparent Kd: 0.0145 µM

## GGUCUCUGGAGCGAUACCAGCUUGAUCGUACUGGCCUGGUACAUGAGGAUCACCCAUGUAAGCCCUUGGCAGCGCUCCAGAGACC
MS2 coat protein [2]; [9]
  apparent Kd: 0.0123 µM
MS2 coat protein [2]; [10]
  apparent Kd: 0.0281 µM

## GUGGAGACACGAGAUACCAGUCUCUAUAACAUGAGGAUCACCCAUGUAAUGCUCCUCAGGGACCCUUGGCAGCUCAGUAUGAUGA
MS2 coat protein [2]; [9]
  apparent Kd: 0.0329 µM
MS2 coat protein [2]; [10]
  apparent Kd: 0.134 µM

## UAACAUGAGGAUCACCCAUGUAUAGUCGAUACCAGCUCAAGGAAGAGCCCUUGGCAGCGACACUGCCAAGCAUGGGUCAUGGCAG
MS2 coat protein [2]; [7]
  apparent Kd: 0.0211 µM
MS2 coat protein [2]; [8]
  apparent Kd: 0.0334 µM

## UACAUGAGGAUCACCCAUGUAUAGAGGGAUACCAGUGUCAGUGAGCACCCUUGGCAGCCCGCGAACAAUGGGUGCGCUAUAUAGU
MS2 coat protein [2]; [9]
  apparent Kd: 0.0263 µM
MS2 coat protein [2]; [10]
  apparent Kd: 0.0622 µM

## UACAUGAGGAUCACCCAUGUAUGAAUGGAUACCAGAUAAAAUAAGGUCCCUUGGCAGCUAGUGAAUCGAGGGUGGGUAUCAUGAU
MS2 coat protein [2]; [9]
  apparent Kd: 0.0112 µM
MS2 coat protein [2]; [10]
  apparent Kd: 0.0103 µM

## UAUAACAUGAGGAUCACCCAUGUAAGUGAUACCAGAUAAAUAAUAGUCCCUUGGCAGCAUAUUGGGAAAAUGUAUAAUAUAUAUU
MS2 coat protein [2]; [7]
  apparent Kd: 0.0578 µM
MS2 coat protein [2]; [8]
  apparent Kd: 0.0574 µM

## UAUACAUGAGGAUCACCCAUGUGCCAUGAUACCAGACAUGAAAAUGUCCCUUGGCAGCAUGGGAAAUGUAUAGCGGGAAACCCGA
MS2 coat protein [2]; [7]
  apparent Kd: 0.0726 µM
MS2 coat protein [2]; [8]
  apparent Kd: 0.704 µM

## UCAUAUUAGAUAGAUGUAAGGUAUCAUGAUACCAGUAGAUAAUUAUACCCUUGGCAGCAUAACAUGAGGAUCACCCAUGUACAUG
MS2 coat protein [2]; [9]
  apparent Kd: 0.0213 µM
MS2 coat protein [2]; [10]
  apparent Kd: 0.0209 µM

## UCCUCCUCCGCAAGGAGGAGGAGUUGCGAUACCAGCACGGCAACGUGCCCUUGGCAGCGCACAUGAGGAUCACCCAUGUCAUGUU
MS2 coat protein [2]; [9]
  apparent Kd: 0.0194 µM
MS2 coat protein [2]; [10]
  apparent Kd: 0.0243 µM

## UCGUGUAUAUCGGAUACCAGUGAGAAGGAUACAUGAGGAUCACCCAUGUGAGUUGAUGUACACCCUUGGCAGCUGUAUAUAUCUA
MS2 coat protein [2]; [7]
  apparent Kd: 0.0499 µM
MS2 coat protein [2]; [8]
  apparent Kd: 0.0262 µM

## UCUUGGUCCGCAAGGACCUUGAGUUGCGAUACCAGCACGGUAACGUGCCCUUGGCAGCGCACAUGAGGAUCACCCAUGUGGUGUU
MS2 coat protein [2]; [9]
  apparent Kd: 0.261 µM
MS2 coat protein [2]; [10]
  apparent Kd: 0.236 µM

## UGACAUUGCUCAGAUACCAGACAUGAGGAUCACCCAUGUGCCAAAUAAACGUACAUAAAUGUCCCUUGGCAGCUGAGCAAUGUCU
MS2 coat protein [2]; [9]
  apparent Kd: 0.0575 µM
MS2 coat protein [2]; [10]
  apparent Kd: 0.89 µM

## UUUACAUGAGGAUCACCCAUGUGCCAUGAUACCAGACAUGAAAAUGUCCCUUGGCAGCAUGAAGGUACCUCAUCGGGAAACCGAA
MS2 coat protein [2]; [7]
  apparent Kd: 0.134 µM
MS2 coat protein [2]; [8]
  apparent Kd: 0.247 µM

## UUUACAUGAGGAUCACCCAUGUGCCAUGAUACCAGACAUGAAAAUGUCCCUUGGCAGCAUGAGUGAUUCAUCCGAAAGGAUGUUU
MS2 coat protein [2]; [7]
  apparent Kd: 0.121 µM
MS2 coat protein [2]; [8]
  apparent Kd: 0.673 µM

## UUUACAUGAGGAUCACCCAUGUUCCAUGAUACCAGACAUGAAAAUGUCCCUUGGCAGCAUGAAUGAUUCAUAGGAUAAUUAUGGG
MS2 coat protein [2]; [7]
  apparent Kd: 0.0987 µM
MS2 coat protein [2]; [8]
  apparent Kd: 0.0529 µM

## UUUGAUAGGACAGAUACCAGCGUGUUGUUGAACAUGAGGAUCACCCAUGUAGUGAUCGAGCGCCCUUGGCAGCUGGUUUGUUAGG
MS2 coat protein [2]; [7]
  apparent Kd: 0.382 µM
MS2 coat protein [2]; [8]
  apparent Kd: 0.306 µM
